Data reported in ChEMBL document CHEMBL2157873, “Development and characterization of endocannabinoid hydrolases FAAH and MAGL inhibitors bearing a benzotriazol-1-yl carboxamide scaffold” (Bioorg Med Chem, 2012).
The source made the active and inactive calls. No cut-off for these calls is given here.

Experiments:
[1] = biological target: T1, Fatty-acid amide hydrolase 1 (Homo sapiens, UniProt O00519); experiment: Inhibition of human recombinant FAAH assessed as [3H]-AEA hydrolysis preincubated for 30 mins […] measured after 10 mins by liquid scintillation counting
T1 sequence (O00519 whole entry): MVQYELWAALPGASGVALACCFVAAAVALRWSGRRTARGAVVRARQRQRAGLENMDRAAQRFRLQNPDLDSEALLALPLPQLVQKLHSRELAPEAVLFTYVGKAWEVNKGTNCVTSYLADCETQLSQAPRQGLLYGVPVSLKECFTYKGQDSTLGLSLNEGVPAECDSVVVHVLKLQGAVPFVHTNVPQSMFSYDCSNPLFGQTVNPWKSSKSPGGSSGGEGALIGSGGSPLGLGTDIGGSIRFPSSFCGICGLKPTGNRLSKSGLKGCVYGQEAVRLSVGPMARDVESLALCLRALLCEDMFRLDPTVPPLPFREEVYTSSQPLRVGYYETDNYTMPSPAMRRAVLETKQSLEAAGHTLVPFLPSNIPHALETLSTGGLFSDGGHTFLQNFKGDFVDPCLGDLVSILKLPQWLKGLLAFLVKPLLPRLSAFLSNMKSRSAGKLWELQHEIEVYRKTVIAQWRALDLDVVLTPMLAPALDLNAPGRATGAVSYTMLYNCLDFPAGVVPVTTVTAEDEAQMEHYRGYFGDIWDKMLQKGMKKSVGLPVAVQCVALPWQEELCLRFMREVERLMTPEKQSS
Procedure, shortened: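 Human FAAH fused to maltose-binding protein, preincubated 30 min at 22 °C with inhibitor at various concentrations (Tris 10 mM, EDTA 1 mM, pH 8.0, inhibitor in DMSO). [3H]-anandamide (50,000 dpm) added, 10 min at 37 °C. Stopped with cold methanol/chloroform (1:1), aqueous-phase radioactivity by scintillation, blank subtracted, percent of control fitted as dose-response. Three independent experiments in duplicate.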

Homo sapiens = species on record: Homo sapiens; experiment: Selectivity ratio of IC50 for human recombinant FAAH to IC50 for human MAGL
Procedure, shortened: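 Selectivity calculated as IC50 for human FAAH divided by IC50 for human MAGL. Both IC50 values from radiometric hydrolysis assays: [3H]-AEA with MBP-fused FAAH and [3H]-2-OG with pure MAGL. Each assay had 30 min inhibitor preincubation. Means of three independent experiments in duplicate.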

Monoglyceride lipase [2] = biological target: T2, Monoglyceride lipase (Homo sapiens, UniProt Q99685); experiment: Inhibition of human MAGL assessed as [3H]-2-OG hydrolysis preincubated for 30 mins before [3H]-2-OG addition measured after 10 mins by liquid scintillation counting
T2 sequence (Q99685 whole entry): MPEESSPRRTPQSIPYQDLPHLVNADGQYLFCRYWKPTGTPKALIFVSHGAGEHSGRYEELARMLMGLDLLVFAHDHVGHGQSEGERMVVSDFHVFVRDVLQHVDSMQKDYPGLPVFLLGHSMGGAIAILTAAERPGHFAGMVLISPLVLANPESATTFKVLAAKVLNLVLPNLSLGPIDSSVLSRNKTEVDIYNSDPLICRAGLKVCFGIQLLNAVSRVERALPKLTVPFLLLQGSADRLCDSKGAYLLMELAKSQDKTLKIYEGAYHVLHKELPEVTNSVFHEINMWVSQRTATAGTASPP
Procedure, shortened: (§1)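 [3H]-2-oleoylglycerol then added at 10 µM final. Stopped with methanol-chloroform (1:1), centrifuged 5 min at 700 g, aqueous-phase radioactivity read by liquid scintillation, no-enzyme blank subtracted. Means of three independent experiments in duplicate.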

[3] = biological target: Monoglyceride lipase (Homo sapiens) (UniProt Q99685); experiment: Ratio of JZL184 IC50 to compound IC50 for human MAGL
[4] = biological target: T3, Monoglyceride lipase (Homo sapiens) (UniProt Q99685); experiment: Ratio of JZL184 IC50 to compound IC50 for human MAGL
T3 sequence (whole entry): T2 sequence (Q99685 whole entry)

[5] = biological target: T3, Monoglyceride lipase (Homo sapiens); experiment: Ratio of Kinact to Ki for human MAGL using p-nitrophenylpropionate as substrate
Procedure, shortened: (§2)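 MAGL (3 ng; Tris 50 mM, LDAO 0.1%, pH 8.0) added to p-nitrophenylpropionate (1.25 mM) plus inhibitor at various concentrations, both in DMSO. […] Done four times in quadruplicate.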

[6] = biological target: T3, Monoglyceride lipase (Homo sapiens); experiment: Irreversible inhibition of human MAGL assessed as [3H]-2-OG hydrolysis preincubated for 30 mins before [3H]-2-OG addition measured at 10^-8 M to 10^-9 M measured after 300 fold dilution rapid dilution assay
Procedure, shortened: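 Human MAGL (800 ng in Tris 50 mM, BSA 0.15%, pH 8.0) incubated 30 min at room temperature with inhibitor at 10^-8 or 10^-9 M in the mixture (DMSO). Diluted 300-fold in buffer, 15 min incubation, then [3H]-2-OG hydrolase activity read on an aliquot holding 10 ng enzyme by the standard radiometric method. Performed two times in triplicate.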

Monoglyceride lipase [7] = biological target: T2, Monoglyceride lipase; experiment: Irreversible inhibition of human MAGL using p-nitrophenylpropionate as substrate; procedure, shortened: as §2
[8] = biological target: T4, Fatty-acid amide hydrolase 1 (Homo sapiens) (UniProt O00519); experiment: Inhibition of human recombinant FAAH assessed as [3H]-AEA hydrolysis preincubated for 30 mins […] measured at 10^-5 M after 10 mins by liquid scintillation counting
T4 sequence (whole entry): T1 sequence (O00519 whole entry)

Monoglyceride lipase [9] = biological target: T2, Monoglyceride lipase; experiment: Inhibition of MAGL; procedure, shortened: as §1
[10] = biological target: T1, Fatty-acid amide hydrolase 1; experiment: Inhibition of FAAH
Procedure, shortened: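 Human FAAH fused to maltose-binding protein, preincubated 30 min at 22 °C with inhibitor (various concentrations, in DMSO) in Tris 10 mM, EDTA 1 mM, pH 8.0. [³H]-anandamide substrate added, then 10 min at 37 °C. Stopped with cold methanol/chloroform (1:1). Aqueous-phase radioactivity counted by liquid scintillation, with the no-enzyme blank subtracted. Activity taken as percent of control; IC50 from dose-response curves; three independent experiments in duplicate.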

Row | SMILES | IC50 [1] [nM] | Ratio IC50 (Homo sapiens) | IC50 (Monoglyceride lipase [2]) [nM] | other results
1 | O=C(c1cc(N2CCN(C(=O)n3nnc4ccccc43)CC2)ccc1[N+](=O)[O-])N1CCCCC1 | 2290 | 60 | 38 | 
2 | O=C(N1CCN(Cc2ccc([N+](=O)[O-])cc2)CC1)n1nnc2ccccc21 | 89 | 7.6 | 12 | 
3 | COc1ccc(N2CCN(C(=O)n3nnc4ccccc43)CC2)cc1 | 15 | 0.47 | 32 | 
4 | O=C(N1CCN(C(c2ccccc2)c2ccccc2)CC1)n1nnc2ccccc21 | 562 | 1040 | 0.54 | Ratio IC50 [3]: 70; Ratio IC50 [4]: 70; Ratio [5]: 208000; inhibition [6]: Active; Ki (Monoglyceride lipase [7]): 75.7 nM
5 | O=C(NC1CCCCC1)c1cc(N2CCN(C(=O)n3nnc4ccccc43)CC2)ccc1[N+](=O)[O-] | 490 | 12 | 41 | 
6 | CC(C)NC(=O)c1cc(N2CCN(C(=O)n3nnc4ccccc43)CC2)ccc1[N+](=O)[O-] | 2090 | 8.9 | 234 | 
7 | CN(C)C(=O)c1cccc(CN2CCN(C(=O)n3nnc4ccccc43)CC2)c1 | 275 | 2.7 | 102 | 
8 | O=C(Nc1ccccc1)c1cc(N2CCN(C(=O)n3nnc4ccccc43)CC2)ccc1[N+](=O)[O-] | 363 | 19 | 19 | 
9 | O=C(O)c1cccc(CN2CCN(C(=O)n3nnc4ccccc43)CC2)c1 | 27500 | 41 | 676 | 
10 | O=C(c1cc(N2CCN(C(=O)n3nnc4ccccc43)CC2)ccc1[N+](=O)[O-])N1CCOCC1 |  | > 100 | 162 | inhibition [8]: 40%
11 | CC(C)NC(=O)c1ccc(N2CCN(C(=O)n3nnc4ccccc43)CC2)c([N+](=O)[O-])c1 | 158 | 0.43 | 372 | 
12 | CN1CCN(C(=O)c2cc(N3CCN(C(=O)n4nnc5ccccc54)CC3)ccc2[N+](=O)[O-])CC1 |  | > 100 | 141 | inhibition [8]: 40%
13 | O=C(c1ccc(N2CCN(C(=O)n3nnc4ccccc43)CC2)c([N+](=O)[O-])c1)N1CCOCC1 | 1950 | 2 | 955 | 
14 | O=C(N1CCN(c2ccc([N+](=O)[O-])cc2)CC1)n1nnc2ccccc21 | 34 | 1.7 | 20 | 
15 | O=C(NC1CCCCC1)c1cccc(CN2CCN(C(=O)n3nnc4ccccc43)CC2)c1 | 44 | 3.4 | 13 | 
16 | O=C(N1CCN(Cc2ccc(-c3ccccc3)cc2)CC1)n1nnc2ccccc21 | 18 | 0.3 | 62 | 
17 | O=C(c1cccc(CN2CCN(C(=O)n3nnc4ccccc43)CC2)c1)N1CCCCC1 | 58 | 1.6 | 36 | 
18 | O=C(N1CCN(c2ccccc2)CC1)n1nnc2ccccc21 | 11 | 0.5 | 21 | 
19 | O=C(N1CCN(Cc2ccc(Br)cc2)CC1)n1nnc2ccccc21 | 22 | 2.5 | 9 | 
20 | O=C(N1CCC(Cc2ccccc2)CC1)n1nnc2ccccc21 | 2 | 0.7 | 3 | 

Row | SMILES | IC50 [1] [nM] | Ratio IC50 (Homo sapiens) | IC50 (Monoglyceride lipase [2]) [nM] | other results
21 | O=C(N1CCN(Cc2ccccc2)CC1)n1nnc2ccccc21 | 19 | 2.4 | 8 | 
22 | Cc1ccccc1N1CCN(C(=O)n2nnc3ccccc32)CC1 | 3 | 0.04 | 71 | 
23 | CN1CCN(C(=O)c2cccc(CN3CCN(C(=O)n4nnc5ccccc54)CC3)c2)CC1 | 1380 | 4.3 | 324 | 
24 | O=C(N1CCN(Cc2ccc3ccccc3c2)CC1)n1nnc2ccccc21 | 12 | 1.3 | 9 | 
25 | CN(C)C(=O)c1cc(N2CCN(C(=O)n3nnc4ccccc43)CC2)ccc1[N+](=O)[O-] | 5010 | 79 | 63 | 
26 | O=C(NCCc1ccc(O)c(O)c1)n1nnc2ccccc21 |  |  | 10500 | 
27 | O=C(N1CCN(C(c2ccccc2)c2ccccc2)CC1)n1nnc2ncccc21 |  |  |  | IC50 (Monoglyceride lipase [9]): 4 nM
28 | O=C(N1CCN(Cc2cccc([N+](=O)[O-])c2)CC1)n1nnc2ccccc21 | 43 | 5.4 | 8 | 
29 | O=C(N1CCN(Cc2ccc(F)cc2)CC1)n1nnc2ccccc21 | 15 | 1.5 | 10 | 
30 | O=C(N1CCN(Cc2ccccc2-c2ccccc2)CC1)n1nnc2ccccc21 | 32 | 1 | 33 | 
31 | O=C(Nc1ccccc1)c1cccc(CN2CCN(C(=O)n3nnc4ccccc43)CC2)c1 | 35 | 4.8 | 7 | 
32 | O=C(N1CCN(c2ccccc2[N+](=O)[O-])CC1)n1nnc2ccccc21 | 19 | 0.08 | 224 | 
33 | O=C(N1CCN(C/C=C/c2ccccc2)CC1)n1nnc2ccccc21 | 28 | 0.8 | 33 | 
34 | O=C(Oc1ccc([N+](=O)[O-])cc1)N1CCC(C(O)(c2ccc3c(c2)OCO3)c2ccc3c(c2)OCO3)CC1 | 36300 |  |  | IC50 [10]: 4690 nM
35 | O=C(N1CCN(Cc2cccc(Cl)c2)CC1)n1nnc2ccccc21 | 9 | 4.5 | 2 | 
36 | O=C(N1CCN(Cc2cccc3ccccc23)CC1)n1nnc2ccccc21 | 13 | 4 | 3 | 
37 | O=C(N1CCN(Cc2cccc(-c3ccccc3)c2)CC1)n1nnc2ccccc21 | 9 | 0.4 | 23 | 
38 | O=C(N1CCN(Cc2ccc(Cl)cc2)CC1)n1nnc2ccccc21 | 17 | 1.5 | 11 | 
39 | O=C(N1CCN(c2ccccc2F)CC1)n1nnc2ccccc21 | 13 | 0.44 | 30 | 
